Shown is part of a subset that was picked to be rich in hits.
H69AR inhibit: proliferation blockers of H69AR lung cancer cells, primary screen, cell-based, human, 86K library; H69AR lung tumor viability, ATP luminescence, 72 h; stronger effect = lower value; viability, % at 10 µM; 85,000 compounds, 6% hits; AID 598, 2007;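 active means viability at or below 40%; inactive means viability above 40%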;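 further: multidrug resistant small cell line overexpressing MRP-1 efflux transporter; 100% = mean luminescence of untreated control wells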
Lung fibro prol: antiproliferative effect on LL 47 fibroblasts – human, LL 47 cells, CellTiter-Glo luminescence, primary screen. 85,000 compounds, 1.1% hits. LL 47 human lung fibroblast viability, ATP luminescence; stronger effect = lower value. viability, % at 10 µM. AID 719, 2007;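 active means viability at or below 50% in the single dose screen; inactive means viability above 50%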;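 further: compound exposure lasted 72 h before the ATP readout; 100% = median luminescence of untreated cell-only wells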
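Signal: luminescent ATP detection, CellTiter-Glo; assay system: LL 47 human lung fibroblasts; input: 1,150 cells/well; incubation: overnight cell rest, 72 h compound treatment at 37 °C; measure: % viability versus median cells-only luminescence; medium: IMEM growth medium with 15% fetal bovine serum; dosing: compound addition at 0.1% DMSO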
HUVEC inhibit: inhibitors of HUVEC proliferation, primary screen, cell-based, 384-well; AID 648, 2007; viability, % at 10 µM (by protocol); CellTiter-Glo luminescence, 72 h; stronger effect = lower value; 86,000 compounds, 1.1% hits;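 active means viability at or below 30%; inactive means viability above 30%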;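 further: 100% = median luminescence of DMSO-only cell control wells on each plate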
bCat KO growth: primary screen for growth suppressors in beta-catenin knockout HCT116 cells (colon tumor, human) | 140,000 compounds, 1.5% hits | HCT116 beta-catenin knockout viability, CellTiter-Glo, 60 h; stronger effect = lower value | viability, % at 10 µM;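 active means viability at or under a set limit, the compound median less 4 SD, cut at about 6% in these data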;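 further: 0% = Hyamine 1622 control at 20 µM and 100% = untreated cell control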
HCT116 PTEN-null: growth suppression of PTEN-null HCT116, primary screen, cell-based, CellTiter-Glo. HCT116 PTEN-null viability, 60 h; stronger effect = lower value. viability, % at 10 µM. 140,000 compounds, 1.2% hits. AID 827, 2007;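 active means viability at or below a set limit, 4 SD under the median of all tested compounds, cut at about 3.7% in these data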;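 further: PTEN knockout HCT116 line with beta catenin targeted HCT116 as companion control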
* = called active by the depositor; · = no result shown.

SMILES	H69AR inhibit	Lung fibro prol	HUVEC inhibit	bCat KO growth	HCT116 PTEN-null
COc1ccccc1C(=O)N1CCCC(c2nc(-c3cc(OC)c(OC)c(OC)c3)no2)C1 (stereo not drawn)	61	96	91	94	91
CN1CCN(c2ccccc2NC(=O)c2ccc(-c3ccccc3)cc2)CC1	33*	87	48	47	28
Cc1cc(C(=O)NCc2ccccc2Br)no1	99	103	90	97	101
COc1ccc(OC)c(NS(=O)(=O)c2ccc(SC)cc2)c1	14*	84	62	22	27
CCOC(=O)c1c(NC(=O)C2COc3ccccc3O2)sc2c1CC(C)(C)NC2(C)C (stereo not drawn)	·	·	·	2.3*	0.7*
COc1ccccc1N1CCN(S(=O)(=O)Cc2ccccc2Cl)CC1	93	87	83	90	81
COc1ccc(/C=C/C(=O)c2ccc(Cl)s2)cc1O	·	·	·	3.4*	4
CC(C)(C)NC(=O)Cn1c(-c2nonc2N)nc2ccccc21	94	99	83	96	103
COc1cc2c(=O)n(Cc3ccco3)c(=O)n(CC(=O)c3cccc(Br)c3)c2cc1OC	2.4*	97	57	29	4
Cc1ccc(-c2nnc(Nc3ccccc3)c3ccccc23)cc1S(=O)(=O)NCC1CCCO1 (stereo not drawn)	·	·	·	77	68
Cc1cc2nc(Sc3c([N+](=O)[O-])nc(C)n3Cc3ccccc3)[nH]c2cc1C	·	·	·	4.6*	2.8*
Cc1sc2nc(CSCC(=O)Nc3ccccc3C#N)[nH]c(=O)c2c1C	·	·	·	97	96
CCOC(=O)Cc1cc(=O)n2[nH]c(-c3ccccc3)cc2n1	107	100	93	91	92
O=C(CN1C(=O)COc2ccccc21)N1CCc2ccccc2C1	108	3.1*	84	72	80
CC(C)(C)C1CC=C2C(C#N)=C(N)C(C#N)(C#N)C(c3cccs3)C2C1 (stereo not drawn)	65	88	2.1*	·	·
Cc1nc(-c2c(C(F)(F)F)noc2-c2ccc(O)cc2O)cs1	88	99	110	75	84
COc1cccc(-c2nnc(NC(=O)c3ccc(S(=O)(=O)N4CC(C)OC(C)C4)cc3)o2)c1 (stereo not drawn)	·	·	·	14	13
CC(=O)n1cc(-c2ccncc2)c2ccccc21	68	86	25*	86	72
c1ccc(-c2oc3ncnc(NCCN4CCOCC4)c3c2-c2ccccc2)cc1	36*	84	59	76	65
Cc1cc(-n2c(SCC(=O)NCc3cccs3)nc3n[nH]c(C)c3c2=N)ccc1Cl	24*	85	45	60	·
CCC(=O)N1CCc2cc(S(=O)(=O)CCC(=O)Nc3nc(C)cs3)ccc21	1.8*	88	92	60	59
CCOc1cc(/C=N/NC(=S)Nc2ccccc2C(F)(F)F)ccc1OCC(=O)N1CCOCC1	·	·	·	95	94
Cc1sc2ncnc(Sc3nnnn3-c3ccc(Cl)cc3)c2c1C	1.4*	67	9.9*	4.9*	5
COCC(COCCCNC(=O)Nc1ccc(Br)cc1)OC (stereo not drawn)	99	100	99	91	90
FC(F)(F)c1ccc(Cl)c(NC(=S)NC2CC2)c1	·	·	·	92	97
SMILES	H69AR inhibit	Lung fibro prol	HUVEC inhibit	bCat KO growth	HCT116 PTEN-null
COC1=C(N)C(=O)c2nc(-c3nc(C(=O)O)c(C)c(-c4ccc(OC)c(OC)c4O)c3N)ccc2C1=O	·	·	·	2.3*	2.0*
CS(=O)(=O)N(Cc1ccco1)CC(O)Cn1c2ccccc2c2ccccc21 (stereo not drawn)	·	·	·	66	66
c1cncc(-c2nc3ccccn3c2Nc2ccc3c(c2)OCCO3)c1	90	93	83	86	82
CCC1CSC(Nc2ccc(C(=O)/C=C/c3ccc(Br)cc3)cc2)=N1 (stereo not drawn)	·	·	·	5.4*	2.8*
O=C(O)c1ccc(COc2ccc3c4c(c(=O)oc3c2)CCC4)o1	92	103	112	101	94
O=C(/C=C/c1ccc(Br)cc1)NC1CCCCCC1	·	·	·	100	99
N#Cc1ccc(OCC(=O)Nc2ccccc2NS(=O)(=O)c2cccs2)cc1	·	·	·	92	89
O=C(Nc1ccc(-c2nc3ccccc3o2)cc1)c1ccc(N2C(=O)C3C4C=CC(C4)C3C2=O)cc1 (stereo not drawn)	15*	74	32	79	80
